# Laboratory results reported in ChEMBL document CHEMBL1765004 (2011).
# Active and inactive are the calls of the source. No cut-off for these calls is given here.
# System: HCT-116
# Assay: Anticancer activity against human HCT116 cells at 10 uM
# Type: functional
row,SMILES,inhibition at 10 µM [%]
1,C/C(=C\[C@H](C)C[C@H](C)OC(=O)CC(=O)c1ccc(O)c(O)c1)C[C@H](C)C(=O)N[C@@H](C)C(=O)N(C)[C@H](Cc1c(Br)[nH]c2ccccc12)C(N)=O,< 25

# System: NCI-H522
# Assay: Anticancer activity against human NCI-H522 cells
# Type: functional
# In short: (§1)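 NCI-DTP 60 cell line screen; GI50 values supplied by NCI-DTP. HCT-116 GI50 for some entries determined instead by a separate group (Henry Ford Hospital). Compounds failing initial single-dose testing at 10 μM (<25% growth inhibition) were not taken to five-dose testing.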
row,SMILES,GI50 [nM]
1,C/C1=C\[C@H](C)C[C@H](C)OC(=O)C[C@H](c2ccc(O)cc2)NC(=O)[C@@H](Cc2c(Br)[nH]c3cc(Br)ccc23)N(C)C(=O)[C@H](C)NC(=O)[C@@H](C)C1 [JASPLAKINOLIDE R1],3
2,C/C(=C\[C@H](C)C[C@H](C)O)C[C@H](C)C(=O)N[C@@H](C)C(=O)N(C)[C@H](Cc1c(Br)[nH]c2ccccc12)C(=O)N[C@H](CC(=O)O)c1ccc(O)cc1 [JASPLAKINOLIDE Z1],120

# System: HCT-116
# Assay: Antimicrofilament activity in human HCT116 cells assessed as loss of microfilament at 0.05 uM by rhodamine-phalloidin staining
# Type: functional, cell-based
row,SMILES,Activity
1,C/C1=C\[C@H](C)C[C@H](C)OC(=O)C[C@H](c2ccc(O)cc2)NC(=O)[C@@H](Cc2c(Br)[nH]c3cc(Br)ccc23)N(C)C(=O)[C@H](C)NC(=O)[C@@H](C)C1 [JASPLAKINOLIDE R1],inactive
2,C/C(=C\[C@H](C)C[C@H](C)O)C[C@H](C)C(=O)N[C@@H](C)C(=O)N(C)[C@H](Cc1c(Br)[nH]c2ccccc12)C(=O)N[C@H](CC(=O)O)c1ccc(O)cc1 [JASPLAKINOLIDE Z1],inactive
3,C/C(=C\[C@H](C)C[C@H](C)OC(=O)CC(=O)c1ccc(O)c(O)c1)C[C@H](C)C(=O)N[C@@H](C)C(=O)N(C)[C@H](Cc1c(Br)[nH]c2ccccc12)C(N)=O,inactive

# System: U-251
# Assay: Anticancer activity against human U251 cells
# Type: functional
# In short: as §1
row,SMILES,GI50 [nM]
1,C/C1=C\[C@H](C)C[C@H](C)OC(=O)C[C@H](c2ccc(O)cc2)NC(=O)[C@@H](Cc2c(Br)[nH]c3cc(Br)ccc23)N(C)C(=O)[C@H](C)NC(=O)[C@@H](C)C1 [JASPLAKINOLIDE R1],30
2,C/C(=C\[C@H](C)C[C@H](C)O)C[C@H](C)C(=O)N[C@@H](C)C(=O)N(C)[C@H](Cc1c(Br)[nH]c2ccccc12)C(=O)N[C@H](CC(=O)O)c1ccc(O)cc1 [JASPLAKINOLIDE Z1],600

# System: HCT-116
# Assay: Antimicrofilament activity in human HCT116 cells assessed as complete loss of microfilament network at 0.5 uM to 5 uM by rhodamine-phalloidin staining
row,SMILES,Activity
1,C/C1=C\[C@H](C)C[C@H](C)OC(=O)C[C@H](c2ccc(O)cc2)NC(=O)[C@@H](Cc2c(Br)[nH]c3cc(Br)ccc23)N(C)C(=O)[C@H](C)NC(=O)[C@@H](C)C1 [JASPLAKINOLIDE R1],Active

# System: IGROV-1
# Assay: Anticancer activity against human IGROV1 cells
# Type: functional
# In short: as §1
row,SMILES,GI50 [nM]
1,C/C1=C\[C@H](C)C[C@H](C)OC(=O)C[C@H](c2ccc(O)cc2)NC(=O)[C@@H](Cc2c(Br)[nH]c3cc(Br)ccc23)N(C)C(=O)[C@H](C)NC(=O)[C@@H](C)C1 [JASPLAKINOLIDE R1],30
2,C/C(=C\[C@H](C)C[C@H](C)O)C[C@H](C)C(=O)N[C@@H](C)C(=O)N(C)[C@H](Cc1c(Br)[nH]c2ccccc12)C(=O)N[C@H](CC(=O)O)c1ccc(O)cc1 [JASPLAKINOLIDE Z1],1760

# System: HCT-116
# Assay: Antimicrofilament activity in human HCT116 cells assessed as loss of microfilament network at 0.5 uM by rhodamine-phalloidin staining
# Type: functional, cell-based
row,SMILES,Activity
1,C/C(=C\[C@H](C)C[C@H](C)O)C[C@H](C)C(=O)N[C@@H](C)C(=O)N(C)[C@H](Cc1c(Br)[nH]c2ccccc12)C(=O)N[C@H](CC(=O)O)c1ccc(O)cc1 [JASPLAKINOLIDE Z1],Active

# System: HCT-116
# Assay: Antimicrofilament activity in human HCT116 cells assessed as total loss of microfilament network at 1 uM by rhodamine-phalloidin staining
# Type: functional, cell-based
row,SMILES,Activity
1,C/C1=C\[C@H](C)C[C@H](C)OC(=O)C[C@H](c2ccc(O)cc2)NC(=O)[C@@H](Cc2c(Br)[nH]c3cc(Br)ccc23)N(C)C(=O)[C@H](C)NC(=O)[C@@H](C)C1 [JASPLAKINOLIDE R1],Active

# System: A498
# Assay: Anticancer activity against human A498 cells
# Type: functional
# In short: as §1
row,SMILES,GI50 [nM]
1,C/C1=C\[C@H](C)C[C@H](C)OC(=O)C[C@H](c2ccc(O)cc2)NC(=O)[C@@H](Cc2c(Br)[nH]c3cc(Br)ccc23)N(C)C(=O)[C@H](C)NC(=O)[C@@H](C)C1 [JASPLAKINOLIDE R1],40

# System: HCT-116
# Assay: Antimicrofilament activity in human HCT116 cells assessed as loss of microfilament at 5 uM by rhodamine-phalloidin staining
# Type: functional, cell-based
row,SMILES,Activity
1,C/C(=C\[C@H](C)C[C@H](C)O)C[C@H](C)C(=O)N[C@@H](C)C(=O)N(C)[C@H](Cc1c(Br)[nH]c2ccccc12)C(=O)N[C@H](CC(=O)O)c1ccc(O)cc1 [JASPLAKINOLIDE Z1],inactive
2,C/C(=C\[C@H](C)C[C@H](C)OC(=O)CC(=O)c1ccc(O)c(O)c1)C[C@H](C)C(=O)N[C@@H](C)C(=O)N(C)[C@H](Cc1c(Br)[nH]c2ccccc12)C(N)=O,inactive

# System: HCT-116
# Assay: Antimicrofilament activity in human HCT116 cells assessed as total loss of microfilament network at 0.5 uM by rhodamine-phalloidin staining
# Type: functional, cell-based
row,SMILES,Activity
1,C/C1=C\[C@H](C)C[C@H](C)OC(=O)C[C@H](c2ccc(O)cc2)NC(=O)[C@@H](Cc2c(Br)[nH]c3cc(Br)ccc23)N(C)C(=O)[C@H](C)NC(=O)[C@@H](C)C1 [JASPLAKINOLIDE R1],Active

# System: HCT-116
# Assay: Antimicrofilament activity in human HCT116 cells assessed as total loss of microfilament network at 5 uM by rhodamine-phalloidin staining
# Type: functional, cell-based
row,SMILES,Activity
1,C/C1=C\[C@H](C)C[C@H](C)OC(=O)C[C@H](c2ccc(O)cc2)NC(=O)[C@@H](Cc2c(Br)[nH]c3cc(Br)ccc23)N(C)C(=O)[C@H](C)NC(=O)[C@@H](C)C1 [JASPLAKINOLIDE R1],Active

# System: LOX IMVI
# Assay: Anticancer activity against human LOXIMVI cells
# Type: functional
# In short: as §1
row,SMILES,GI50 [nM]
1,C/C1=C\[C@H](C)C[C@H](C)OC(=O)C[C@H](c2ccc(O)cc2)NC(=O)[C@@H](Cc2c(Br)[nH]c3cc(Br)ccc23)N(C)C(=O)[C@H](C)NC(=O)[C@@H](C)C1 [JASPLAKINOLIDE R1],40
2,C/C(=C\[C@H](C)C[C@H](C)O)C[C@H](C)C(=O)N[C@@H](C)C(=O)N(C)[C@H](Cc1c(Br)[nH]c2ccccc12)C(=O)N[C@H](CC(=O)O)c1ccc(O)cc1 [JASPLAKINOLIDE Z1],280

# System: HCT-116
# Assay: Antimicrofilament activity in human HCT116 cells assessed as loss of microfilament at 0.01 uM by rhodamine-phalloidin staining
# Type: functional, cell-based
row,SMILES,Activity
1,C/C1=C\[C@H](C)C[C@H](C)OC(=O)C[C@H](c2ccc(O)cc2)NC(=O)[C@@H](Cc2c(Br)[nH]c3cc(Br)ccc23)N(C)C(=O)[C@H](C)NC(=O)[C@@H](C)C1 [JASPLAKINOLIDE R1],inactive
2,C/C(=C\[C@H](C)C[C@H](C)O)C[C@H](C)C(=O)N[C@@H](C)C(=O)N(C)[C@H](Cc1c(Br)[nH]c2ccccc12)C(=O)N[C@H](CC(=O)O)c1ccc(O)cc1 [JASPLAKINOLIDE Z1],inactive
3,C/C(=C\[C@H](C)C[C@H](C)OC(=O)CC(=O)c1ccc(O)c(O)c1)C[C@H](C)C(=O)N[C@@H](C)C(=O)N(C)[C@H](Cc1c(Br)[nH]c2ccccc12)C(N)=O,inactive

# System: MDA-MB-231
# Assay: Anticancer activity against human MDA-MB-231 cells
# Type: functional
# In short: as §1
row,SMILES,GI50
1,C/C1=C\[C@H](C)C[C@H](C)OC(=O)C[C@H](c2ccc(O)cc2)NC(=O)[C@@H](Cc2c(Br)[nH]c3cc(Br)ccc23)N(C)C(=O)[C@H](C)NC(=O)[C@@H](C)C1 [JASPLAKINOLIDE R1],90 nM
2,C/C(=C\[C@H](C)C[C@H](C)O)C[C@H](C)C(=O)N[C@@H](C)C(=O)N(C)[C@H](Cc1c(Br)[nH]c2ccccc12)C(=O)N[C@H](CC(=O)O)c1ccc(O)cc1 [JASPLAKINOLIDE Z1],2500 nM
3,C/C(=C\[C@H](C)C[C@H](C)OC(=O)CC(=O)c1ccc(O)c(O)c1)C[C@H](C)C(=O)N[C@@H](C)C(=O)N(C)[C@H](Cc1c(Br)[nH]c2ccccc12)C(N)=O,inactive

# System: HCT-116
# Assay: Anticancer activity against human HCT116 cells
# Type: functional
# In short: as §1
row,SMILES,GI50
1,C/C1=C\[C@H](C)C[C@H](C)OC(=O)C[C@H](c2ccc(O)cc2)NC(=O)[C@@H](Cc2c(Br)[nH]c3cc(Br)ccc23)N(C)C(=O)[C@H](C)NC(=O)[C@@H](C)C1 [JASPLAKINOLIDE R1],60 nM
2,C/C(=C\[C@H](C)C[C@H](C)O)C[C@H](C)C(=O)N[C@@H](C)C(=O)N(C)[C@H](Cc1c(Br)[nH]c2ccccc12)C(=O)N[C@H](CC(=O)O)c1ccc(O)cc1 [JASPLAKINOLIDE Z1],13700 nM
3,C/C(=C\[C@H](C)C[C@H](C)OC(=O)CC(=O)c1ccc(O)c(O)c1)C[C@H](C)C(=O)N[C@@H](C)C(=O)N(C)[C@H](Cc1c(Br)[nH]c2ccccc12)C(N)=O,inactive

# System: HCT-116
# Assay: Antimicrofilament activity in human HCT116 cells assessed as loss of microfilament at 0.1 uM by rhodamine-phalloidin staining
# Type: functional, cell-based
row,SMILES,Activity
1,C/C1=C\[C@H](C)C[C@H](C)OC(=O)C[C@H](c2ccc(O)cc2)NC(=O)[C@@H](Cc2c(Br)[nH]c3cc(Br)ccc23)N(C)C(=O)[C@H](C)NC(=O)[C@@H](C)C1 [JASPLAKINOLIDE R1],inactive
2,C/C(=C\[C@H](C)C[C@H](C)O)C[C@H](C)C(=O)N[C@@H](C)C(=O)N(C)[C@H](Cc1c(Br)[nH]c2ccccc12)C(=O)N[C@H](CC(=O)O)c1ccc(O)cc1 [JASPLAKINOLIDE Z1],inactive
3,C/C(=C\[C@H](C)C[C@H](C)OC(=O)CC(=O)c1ccc(O)c(O)c1)C[C@H](C)C(=O)N[C@@H](C)C(=O)N(C)[C@H](Cc1c(Br)[nH]c2ccccc12)C(N)=O,inactive

# System: HCT-116
# Assay: Antimicrofilament activity in human HCT116 cells assessed as loss of microfilament at 1 uM by rhodamine-phalloidin staining
# Type: functional, cell-based
row,SMILES,Activity
1,C/C(=C\[C@H](C)C[C@H](C)O)C[C@H](C)C(=O)N[C@@H](C)C(=O)N(C)[C@H](Cc1c(Br)[nH]c2ccccc12)C(=O)N[C@H](CC(=O)O)c1ccc(O)cc1 [JASPLAKINOLIDE Z1],inactive
2,C/C(=C\[C@H](C)C[C@H](C)OC(=O)CC(=O)c1ccc(O)c(O)c1)C[C@H](C)C(=O)N[C@@H](C)C(=O)N(C)[C@H](Cc1c(Br)[nH]c2ccccc12)C(N)=O,inactive

# System: DU-145
# Assay: Anticancer activity against human DU145 cells
# Type: functional
# In short: as §1
row,SMILES,GI50 [nM]
1,C/C1=C\[C@H](C)C[C@H](C)OC(=O)C[C@H](c2ccc(O)cc2)NC(=O)[C@@H](Cc2c(Br)[nH]c3cc(Br)ccc23)N(C)C(=O)[C@H](C)NC(=O)[C@@H](C)C1 [JASPLAKINOLIDE R1],310
2,C/C(=C\[C@H](C)C[C@H](C)O)C[C@H](C)C(=O)N[C@@H](C)C(=O)N(C)[C@H](Cc1c(Br)[nH]c2ccccc12)C(=O)N[C@H](CC(=O)O)c1ccc(O)cc1 [JASPLAKINOLIDE Z1],18800
